Legend:
[1] = target: T1, Trehalose-phosphatase (Brugia malayi) (UniProt A8NS89); test: Inhibition of Brugia malayi T6PP using T6P as substrate assessed as fraction of enzyme unbound with compound by measuring ratio of initial velocities of T6P substrate hydrolysis in presence and absence of compound at 1 mM […] by BioMol green dye based HTS assay
T1 sequence (whole entry): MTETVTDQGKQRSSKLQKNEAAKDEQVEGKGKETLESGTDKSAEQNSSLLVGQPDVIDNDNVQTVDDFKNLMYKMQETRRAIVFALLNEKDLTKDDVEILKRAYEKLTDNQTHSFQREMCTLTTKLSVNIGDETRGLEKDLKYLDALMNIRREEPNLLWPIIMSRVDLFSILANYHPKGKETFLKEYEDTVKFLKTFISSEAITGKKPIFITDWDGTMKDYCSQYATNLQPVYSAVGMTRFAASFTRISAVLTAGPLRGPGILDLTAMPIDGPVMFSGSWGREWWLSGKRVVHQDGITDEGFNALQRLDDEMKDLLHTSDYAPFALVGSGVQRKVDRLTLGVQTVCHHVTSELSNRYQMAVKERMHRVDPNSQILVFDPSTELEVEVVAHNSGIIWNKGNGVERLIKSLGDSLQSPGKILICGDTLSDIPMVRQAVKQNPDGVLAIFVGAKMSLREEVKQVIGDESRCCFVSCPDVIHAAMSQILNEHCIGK

Shigella boydii = test: Inhibition of Shigella boydii T6PP using T6P as substrate assessed as fraction of enzyme unbound with compound by measuring ratio of initial velocities of T6P substrate hydrolysis in presence and absence of compound at 1 mM after 5 mins by BioMol green dye based HTS assay
Summary of the method: (§1)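 Freshly purified St-T6PP or Sb-T6PP (5–25 nM) in 50 mM Hepes pH 7.5, 25 mM NaCl, 2 mM MgCl₂, 5% glycerol at 25 °C. T6P at half saturation (Km) for each enzyme. Hydrolysis rate was compared with and without 1 mM inhibitor; phosphate read at 625 nm after 30 min incubation. The ratio VI/V gives the fraction of enzyme not inhibitor-bound.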

Ascaris suum = test: Inhibition of Ascaris suum T6PP using T6P as substrate assessed as fraction of enzyme unbound with compound by measuring ratio of initial velocities of T6P substrate hydrolysis in presence and absence of compound at 1 mM after 5 mins by BioMol green dye based HTS assay
Summary of the method: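 T6P is at half saturation ([T6P] = Km), with and without 1 mM inhibitor, at 25 °C. Released phosphate is detected with dye (30 min incubation) by A625. The reported value is V_I/V, the initial-velocity ratio.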

[2] = tested on: Salmonella enterica subsp. enterica serovar Typhimurium; test: Inhibition of Salmonella typhimurium T6PP using T6P as substrate assessed as fraction of enzyme unbound with compound by measuring ratio of initial velocities of T6P substrate hydrolysis in presence and absence of compound at 1 mM after 5 mins by BioMol green dye based HTS assay; summary of the method: as §1
Trehalose-phosphatase [3] = target: T2, Trehalose-phosphatase (Brugia malayi, UniProt A8NS89); test: Reversible competitive inhibition of Brugia malayi T6PP using T6P as substrate by Lineweaver-Burk plot analysis
T2 sequence (A8NS89 whole entry): T1 sequence (whole entry)

Trehalose-phosphatase [4] = target: T2, Trehalose-phosphatase; test: Competitive inhibition of Brugia malayi T6PP using T6P as substrate by Lineweaver-Burk plot analysis
Summary of the method: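 Continuous phosphate-release assay (EnzChek, MESG/purine nucleoside phosphorylase) at 25 °C. Initial velocities of T6P hydrolysis by T6PP were taken at varied T6P with inhibitor at 0, Ki and 2×Ki. Km and Vmax come from double-reciprocal plots.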

Compound	Ratio [1]	Ratio (Shigella boydii)	Ratio (Ascaris suum)	Ratio [2]	Ki (Trehalose-phosphatase [3]) [µM]	Ki (Trehalose-phosphatase [4]) [µM]
CO[C@H]1O[C@H](COS(=O)(=O)O)[C@@H](OCc2ccccc2)[C@H](O)[C@H]1O	0.68	0.95	0.99	0.97	–	–
CO[C@H]1O[C@H](COS(=O)(=O)O)[C@@H](O)[C@H](OCc2ccccc2)[C@H]1O	0.67	0.84	1.04	0.99	–	–
CO[C@H]1O[C@H](COS(=O)(=O)O)[C@@H](O)[C@H](O)[C@H]1OCc1ccccc1	0.53	1	0.96	0.95	–	–
CO[C@H]1O[C@H](COS(=O)(=O)O)[C@@H](O)[C@H](O)[C@H]1O	0.8	1	1.07	1.04	–	–
NS(=O)(=O)OCc1cccc(N[C@@H]2O[C@H](CO)[C@@H](O)[C@H](O)[C@H]2O)c1	1.05	0.85	0.96	1	–	–
O=S(=O)(O)OCc1cccc(O[C@@H]2O[C@H](CO)[C@@H](O)[C@H](O)[C@H]2O)c1	0.59	0.8	0.98	0.85	–	–
O=S(=O)(O)OC[C@H]1O[C@@H](Oc2cccc3ccccc23)[C@H](O)[C@@H](O)[C@@H]1O	0.85	0.85	0.91	0.8	–	–
O=S(=O)(O)OC[C@H]1O[C@@H](Oc2ccccc2)[C@H](O)[C@@H](O)[C@@H]1O	0.52	0.76	0.92	0.81	800 to 830	–
O=S(=O)(O)OC[C@H]1O[C@@H](Oc2cccc(CO)c2)[C@H](O)[C@@H](O)[C@@H]1O	0.69	0.46	0.63	0.77	–	–
Nc1ccc(O[C@@H]2O[C@H](COS(=O)(=O)O)[C@@H](O)[C@H](O)[C@H]2O)cc1	0.63	1.03	0.74	0.94	–	–
OC[C@H]1O[C@@H](Oc2ccccc2)[C@H](O)[C@@H](O)[C@@H]1O	1.12	0.9	1	0.87	–	–
O=Cc1ccccc1O[C@@H]1O[C@H](COS(=O)(=O)O)[C@@H](O)[C@H](O)[C@H]1O	0.79	0.96	0.99	0.85	–	–
OC[C@H]1O[C@@H](NC(=S)Nc2ccccc2)[C@H](O)[C@@H](O)[C@@H]1O	0.99	0.92	0.81	1.09	–	–
O=S(=O)(O)OC[C@H]1O[C@@H](Oc2ccc(CO)cc2)[C@H](O)[C@@H](O)[C@@H]1O	0.68	0.67	0.76	0.79	–	–
OC[C@H]1O[C@H](O[C@H]2O[C@H](CO)[C@@H](O)[C@H](O)[C@H]2O)[C@H](O)[C@@H](O)[C@@H]1O [TREHALOSE]	0.98	1.01	0.97	0.88	–	> 10000
O=S(=O)(O)OC[C@H]1O[C@@H](n2cc(-c3ccccc3)nn2)[C@H](O)[C@@H](O)[C@@H]1O	0.98	0.9	0.76	0.97	–	–
O=S(=O)(O)OC[C@H]1O[C@H](O)[C@H](O)[C@@H](O)[C@@H]1O	0.93	0.75	0.94	0.84	–	–
